{
  "source": "ChEMBL document CHEMBL4304739",
  "about": "“Discovery of 3-(Indol-5-yl)-indazole Derivatives as Novel Myeloid Differentiation Protein 2/Toll-like Receptor 4 Antagonists for Treatment of Acute Lung Injury” (J Med Chem, 2019)",
  "key": {"[1]": {"biological_target": "Serine/threonine-protein kinase B-raf (Homo sapiens) (UniProt P15056)", "experiment": "Inhibition of wild-type human partial length BRAF (S429 to E741 residues) expressed in mammalian expression system at 1 uM by Kinomescan method", "method_in_brief": "(§1)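 Binding-competition screen on the KINOMEscan platform, run by the provider, with the test compound at 1 μM. Readout is percent of control: (test signal − positive control signal)/(negative control signal − positive control signal) × 100. The DMSO negative control is set as 100% Ctrl and a control compound as 0% Ctrl. Lower values mean stronger hits.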"}, "[2]": {"biological_target": "Casein kinase I isoform delta (Homo sapiens) (UniProt P48730)", "experiment": "Inhibition of wild-type human full length CSNK1D (M1 to K409 residues) expressed in bacterial expression system at 1 uM by Kinomescan method", "method_in_brief": "(§2)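 KINOMEscan competition binding screen at 1 μM compound. Results reported as % of control = (test − positive control)/(DMSO negative control − positive control) × 100, where lower values mean stronger hits.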"}, "Mus musculus [3]": {"test_system": "Mus musculus", "experiment": "Antiinflammatory activity in LPS-induced C57BL/6 mouse model of acute lung injury assessed as reduction in TNFalpha level at 5 to 10 mg/kg, iv pretreated for 15 mins followed by LPS stimulation and measured after 6 hrs by ELISA", "type": "functional, organism-based", "method_in_brief": "(§3)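 Male C57BL/6 mice (18−22 g; n=8 per group). Compound in 0.1% CMC-Na given by tail vein injection 15 min before intraperitoneal LPS (20 mg/kg); controls received saline. Mice were sacrificed 6 h after LPS, and serum and lung tissue were collected.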"}, "[4]": {"biological_target": "MAP kinase-interacting serine/threonine-protein kinase 2 (Homo sapiens) (UniProt Q9HBH9)", "experiment": "Inhibition of wild-type human partial length MKNK2 (G63 to S388 residues) expressed in mammalian expression system at 1 uM by Kinomescan method", "method_in_brief": "as §1"}, "Mus musculus [5]": {"test_system": "Mus musculus", "experiment": "Antiinflammatory activity in LPS-induced C57BL/6 mouse model of acute lung injury assessed as suppression of neutrophil lung infiltration by measuring reduction in MPO activity at 5 to 10 mg/kg, iv pretreated for 15 mins followed by LPS stimulation and measured after 6 hrs", "type": "functional, organism-based", "method_in_brief": "as §3"}, "Mus musculus [6]": {"test_system": "Mus musculus", "experiment": "Antiinflammatory activity in LPS-induced C57BL/6 mouse model of acute lung injury assessed as reduction in IL33 mRNA level at 10 mg/kg, iv pretreated for 15 mins followed by LPS stimulation and measured after 6 hrs by SYBR green staining-based qRT-PCR analysis", "type": "functional, organism-based", "method_in_brief": "(§4)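 Total lung RNA extracted, with DNase I removal of residual DNA. Quantitative PCR with mouse gene primers; each gene normalized to β-actin. C57BL/6 mice given compound iv 15 min before intraperitoneal LPS (20 mg/kg) and killed at 6 h.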"}, "[7]": {"biological_target": "Receptor-type tyrosine-protein kinase FLT3 (Homo sapiens) (UniProt P36888)", "experiment": "Inhibition of wild-type human partial length FLT3 (V592 to Y969 residues) expressed in bacterial expression system at 1 uM by Kinomescan method", "method_in_brief": "as §1"}, "[8]": {"biological_target": "Focal adhesion kinase 1 (Homo sapiens) (UniProt Q05397)", "experiment": "Inhibition of wild-type human partial length FAK (D402 to R696 residues) expressed in bacterial expression system at 1 uM by Kinomescan method", "method_in_brief": "as §1"}, "Mus musculus [9]": {"test_system": "Mus musculus", "experiment": "Antiinflammatory activity in LPS-induced C57BL/6 mouse model of acute lung injury assessed as reduction in IL1beta mRNA level at 10 mg/kg, iv pretreated for 15 mins followed by LPS stimulation and measured after 6 hrs by SYBR green staining-based qRT-PCR analysis", "type": "functional, organism-based", "method_in_brief": "as §4"}, "[10]": {"biological_target": "Macrophage colony-stimulating factor 1 receptor (Homo sapiens) (UniProt P07333)", "experiment": "Inhibition of wild-type human partial length CSF1R (I564 to S939 residues) expressed in bacterial expression system at 1 uM by Kinomescan method", "method_in_brief": "as §1"}, "[11]": {"biological_target": "Tyrosine-protein kinase ABL1 (Homo sapiens) (UniProt P00519)", "experiment": "Inhibition of wild-type human phosphorylated ABL1 (S229 to K512 residues) expressed in mammalian expression system at 1 uM by Kinomescan method", "method_in_brief": "(§5)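 Single-concentration screen at 1 μM on the KINOMEscan panel (98 kinases), run by the platform provider. Results are given as percent of control: % Ctrl = [(test signal − positive control signal)/(negative control signal − positive control signal)] × 100. DMSO serves as negative control (100% Ctrl) and a control compound as positive control (0% Ctrl). Lower values mean stronger binding hits.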"}, "[12]": {"biological_target": "Serine/threonine-protein kinase pim-1 (Homo sapiens) (UniProt P11309)", "experiment": "Inhibition of wild-type human partial length PIM1 (A15 to K313 residues) expressed in bacterial expression system at 1 uM by Kinomescan method", "method_in_brief": "as §1"}, "[13]": {"biological_target": "Dual specificity tyrosine-phosphorylation-regulated kinase 1B (Homo sapiens) (UniProt Q9Y463)", "experiment": "Inhibition of wild-type human full length DYRK1B (M1 to S629 residues) expressed in bacterial expression system at 1 uM by Kinomescan method", "method_in_brief": "as §2"}, "[14]": {"biological_target": "NUAK family SNF1-like kinase 2 (Homo sapiens) (UniProt Q9H093)", "experiment": "Inhibition of wild-type human partial length SNARK (P22 to A333 residues) expressed in mammalian expression system at 1 uM by Kinomescan method", "method_in_brief": "as §5"}, "[15]": {"biological_target": "ALK tyrosine kinase receptor (Homo sapiens) (UniProt Q9UM73)", "experiment": "Inhibition of wild-type human partial length ALK (I1088 to E1409 residues) expressed in mammalian expression system at 1 uM by Kinomescan method", "method_in_brief": "as §1"}, "[16]": {"biological_target": "Serine/threonine-protein kinase ULK2 (Homo sapiens) (UniProt Q8IYT8)", "experiment": "Inhibition of wild-type human partial length ULK2 (M1 to S301 residues) expressed in mammalian expression system at 1 uM by Kinomescan method", "method_in_brief": "as §5"}, "Mus musculus [17]": {"test_system": "Mus musculus", "experiment": "Antiinflammatory activity in LPS-induced C57BL/6 mouse model of acute lung injury assessed as reduction in lung injury score at 5 to 10 mg/kg, iv pretreated for 15 mins followed by LPS stimulation and measured after 6 hrs", "type": "functional, organism-based", "method_in_brief": "as §3"}, "[18]": {"biological_target": "Aurora kinase A (Homo sapiens) (UniProt O14965)", "experiment": "Inhibition of wild-type human partial length AURKA (E122 to K401 residues) expressed in mammalian expression system at 1 uM by Kinomescan method", "method_in_brief": "as §1"}, "[19]": {"biological_target": "Inhibitor of nuclear factor kappa-B kinase subunit alpha (Homo sapiens) (UniProt O15111)", "experiment": "Inhibition of wild-type human full length IKK-alpha (M1 to E745 residues) expressed in mammalian expression system at 1 uM by Kinomescan method", "method_in_brief": "as §2"}, "[20]": {"biological_target": "Serine/threonine-protein kinase Chk1 (Homo sapiens) (UniProt O14757)", "experiment": "Inhibition of wild-type human partial length CHEK1 (M1 to G289 residues) expressed in bacterial expression system at 1 uM by Kinomescan method", "method_in_brief": "as §1"}, "Mus musculus [21]": {"test_system": "Mus musculus", "experiment": "Antiinflammatory activity in LPS-induced C57BL/6 mouse model of acute lung injury assessed as reduction in IL6 mRNA level at 10 mg/kg, iv pretreated for 15 mins followed by LPS stimulation and measured after 6 hrs by SYBR green staining-based qRT-PCR analysis", "type": "functional, organism-based", "method_in_brief": "as §4"}, "[22]": {"biological_target": "Hepatocyte growth factor receptor (Homo sapiens) (UniProt P08581)", "experiment": "Inhibition of wild-type human partial length MET (D1010 to S1367 residues) expressed in bacterial expression system at 1 uM by Kinomescan method", "method_in_brief": "as §1"}},
  "note": "Active and inactive are the calls of the source. The rule behind the calls is not given here.",
  "data": [
    {"smiles": "O=C(Nc1ccc2[nH]nc(-c3ccc4[nH]ccc4c3)c2c1)c1c(Cl)cccc1Cl", "values": [
      {"measurement": "inhibition", "setting": "[1]", "value": "inactive"},
      {"measurement": "inhibition", "setting": "[2]", "value": "inactive"},
      {"measurement": "Activity", "setting": "Mus musculus [3]", "value": "Active"},
      {"measurement": "inhibition", "setting": "[4]", "value": "inactive"},
      {"measurement": "Activity", "setting": "Mus musculus [5]", "value": "Active"},
      {"measurement": "Activity", "setting": "Mus musculus [6]", "value": "Active"},
      {"measurement": "inhibition", "setting": "[7]", "value": "inactive"},
      {"measurement": "inhibition", "setting": "[8]", "value": "inactive"},
      {"measurement": "Activity", "setting": "Mus musculus [9]", "value": "Active"},
      {"measurement": "inhibition", "setting": "[10]", "value": "inactive"},
      {"measurement": "inhibition", "setting": "[11]", "value": "inactive"},
      {"measurement": "inhibition", "setting": "[12]", "value": "inactive"},
      {"measurement": "inhibition", "setting": "[13]", "value": "inactive"},
      {"measurement": "inhibition", "setting": "[14]", "value": "inactive"},
      {"measurement": "inhibition", "setting": "[15]", "value": "inactive"},
      {"measurement": "inhibition", "setting": "[16]", "value": "inactive"},
      {"measurement": "Activity", "setting": "Mus musculus [17]", "value": "Active"},
      {"measurement": "inhibition", "setting": "[18]", "value": "inactive"},
      {"measurement": "inhibition", "setting": "[19]", "value": "inactive"},
      {"measurement": "inhibition", "setting": "[20]", "value": "inactive"},
      {"measurement": "Activity", "setting": "Mus musculus [21]", "value": "Active"},
      {"measurement": "inhibition", "setting": "[22]", "value": "inactive"}
    ]}
  ]
}
